Measurements pooled from the literature.
Protocols differ between the studies behind these lines.
Target: Adenosine receptor A2a (ADORA2A, Homo sapiens, UniProt P29274)

`C#CCNc1nc(Cl)nc2c1ncn2[C@H]1[C@H](O)[C@H](O)[C@]2(C(=O)NC)C[C@H]12` gave an inhibition of 23% (ligand displacement; radioligand; 10 µM; cell membranes).
`COc1cc(NC(C)=O)c(Cl)cc1C(=O)Nc1nccs1` gave an inhibition of 39.7% (cell-free assay; 10 µM).
`c1coc(-c2nc3ccc(CN4CCCCC4)cc3o2)c1` has an inhibition of 5% (ligand displacement; radioligand; 10 µM; cell membranes).
`O=C1N=C(N2CCCCN2)S/C1=C\c1ccc(F)cc1O` gave an inhibition of 10% (ligand displacement; radioligand; 10 µM).
With `O=C(c1ccc(F)cc1)N(Cc1ccccc1)C1CCCCC1` the inhibition was 5% (cell-free assay; 10 µM).
`CC(C)(C)OC(=O)N1CCN(CC(=O)Nc2ccc3oc(-c4ccco4)nc3c2)CC1` has an inhibition of 25% (ligand displacement; radioligand; 10 µM; cell membranes).
The inhibition of `Ic1cccc2cnccc12` is reported as 8% (ligand displacement; radioligand; 10 µM).
For `C=CN1CCCn2c1nc1c2c(=O)n(C)c(=O)n1C`, the inhibition was 29% (ligand displacement; radioligand; 10 µM; cell membranes).
The inhibition of `Nc1nc[nH]c(=O)c1Cl` is reported as 23% (ligand displacement; radioligand; 30 µM; cell membranes).
With `CCN(Cc1ccccc1C(F)(F)F)C(=O)C1CCN(S(=O)(=O)c2ccc3[nH]ncc3c2)CC1` the inhibition was 3% (ligand displacement; radioligand; 10 µM).
For `O=C(Nc1ccc(S(=O)(=O)N2CCC(Cl)CC2)cc1)c1ccc([N+](=O)[O-])o1`, the inhibition was 8% (ligand displacement; radioligand; 10 µM).
With `c1ccc(N2CCN(CCc3ccc4oc(-c5ccco5)nc4c3)CC2)cc1` the inhibition was 3% (ligand displacement; radioligand; 10 µM; cell membranes).
